From the array DNA melting data of Ke et al. (doi:10.1101/2024.01.08.574731)

Tests used:
[1] = folding enthalpy; higher = less favourable; fluorescence melt of hairpins on a sequencing array, two-state fit; settings: sodium 0.088 M
In short: (§1)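 To match UV melts, fitted temperatures were raised by 9.35 °C. These fits were bootstrapped two-state models that gave melting temperature and folding enthalpy, combined by inverse variance over four replicates. The input was normalised Cy3 fluorescence of library hairpins with annealed Cy3 and quencher oligos on a sequenced MiSeq flow cell, imaged in 50 mM Na-HEPES pH 8.0, 25 mM NaCl in 2.5 °C steps up to 60 °C.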

[2] = melting temperature; fluorescence melt of hairpins on a sequencing array, two-state fit, raised by 9.35 °C to match UV melts; settings: sodium 0.088 M
In short: as §1

Sequence | folding enthalpy [1] | Tm [2]
GATCCAATAATGGATC ((((((....)))))) | -31.1 kcal/mol | 47.5 °C
GATCCAATCTGGATC ((((((...)))))) | -33.1 kcal/mol | 51.8 °C
GATCCACAAGTGGATC ((((((....)))))) | -38.6 kcal/mol | 57.9 °C
GATCCACAATGGATC ((((((...)))))) | -30.7 kcal/mol | 48.3 °C
GATCCACACTGGATC ((((((...)))))) | -33.2 kcal/mol | 50.7 °C
GATCCACAGGTGGATC ((((((....)))))) | -40.9 kcal/mol | 57 °C
GATCCACCCGTGGATC ((((((....)))))) | -40.4 kcal/mol | 57.9 °C
GATCCACCCTGGATC ((((((...)))))) | -33.8 kcal/mol | 51 °C
GATCCACGGTGGATC ((((((...)))))) | -43.6 kcal/mol | 50.6 °C
GATCCACTAATGGATC ((((((....)))))) | -32.7 kcal/mol | 49.8 °C
GATCCACTATTGGATC ((((((....)))))) | -40.9 kcal/mol | 49.8 °C
GATCCACTCATGGATC ((((((....)))))) | -41.5 kcal/mol | 52.5 °C
GATCCACTCCTGGATC ((((((....)))))) | -38.4 kcal/mol | 50.3 °C
GATCCACTTTTGGATC ((((((....)))))) | -34.6 kcal/mol | 50.6 °C
GATCCAGATGTGGATC ((((((....)))))) | -35.4 kcal/mol | 51.1 °C
GATCCAGCAATGGATC ((((((....)))))) | -41.6 kcal/mol | 56.8 °C
GATCCAGCCGTGGATC ((((((....)))))) | -41.2 kcal/mol | 52.8 °C
GATCCAGCTGTGGATC ((((((....)))))) | -38.8 kcal/mol | 50.3 °C
GATCCAGCTTGGATC ((((((...)))))) | -32.9 kcal/mol | 52 °C
GATCCAGGAAACTGGGTC ((.((((....)))).)) | -29.9 kcal/mol | 49.9 °C
GATCCAGGCATGGATC ((((((....)))))) | -45.8 kcal/mol | 57.8 °C
GATCCAGGTGTGGATC ((((((....)))))) | -44.8 kcal/mol | 52 °C
GATCCAGTCATGGATC ((((((....)))))) | -39.8 kcal/mol | 58.3 °C
GATCCAGTCTTGGATC ((((((....)))))) | -43.5 kcal/mol | 53.5 °C

Sequence | folding enthalpy [1] | Tm [2]
GATCCAGTGATGGATC ((((((....)))))) | -35.2 kcal/mol | 56.6 °C
GATCCAGTGTGGATC ((((((...)))))) | -33 kcal/mol | 51.6 °C
GATCCATAGCTGGATC ((((((....)))))) | -33.4 kcal/mol | 49.2 °C
GATCCATAGTTGGATC ((((((....)))))) | -33.2 kcal/mol | 50.6 °C
GATCCATCAATGGATC ((((((....)))))) | -44 kcal/mol | 52.3 °C
GATCCATCCTGGATC ((((((...)))))) | -43 kcal/mol | 52.7 °C
GATCCATCTATGGATC ((((((....)))))) | -39.3 kcal/mol | 55.8 °C
GATCCATCTTTGGATC ((((((....)))))) | -37.5 kcal/mol | 52.6 °C
GATCCATGCCTGGATC ((((((....)))))) | -36.2 kcal/mol | 51.6 °C
GATCCATGGCTGGATC ((((((....)))))) | -35.8 kcal/mol | 50.5 °C
GATCCATGTGTGGATC ((((((....)))))) | -37.2 kcal/mol | 56.5 °C
GATCCATTATGGATC ((((((...)))))) | -35.9 kcal/mol | 52.7 °C
GATCCATTCATGGATC ((((((....)))))) | -43.5 kcal/mol | 59.5 °C
GATCCATTCCTGGATC ((((((....)))))) | -39.1 kcal/mol | 50.3 °C
GATCCATTCTGGATC ((((((...)))))) | -33.2 kcal/mol | 54.3 °C
GATCCATTGTGGATC ((((((...)))))) | -38.8 kcal/mol | 51.7 °C
GATCCATTGTTGGATC ((((((....)))))) | -44.2 kcal/mol | 52.2 °C
GATCCATTTCTGGATC ((((((....)))))) | -34.3 kcal/mol | 51 °C
GATCCATTTTTGGATC ((((((....)))))) | -39.5 kcal/mol | 54 °C
GATCCCAAACGGGATC ((((((....)))))) | -35.3 kcal/mol | 59.7 °C
GATCCCAATGGGATC ((((((...)))))) | -32.5 kcal/mol | 60.6 °C
GATCCCACAAGGGATC ((((((....)))))) | -30.6 kcal/mol | 64.7 °C
GATCCCACGAGGGATC ((((((....)))))) | -34.5 kcal/mol | 63.5 °C
GATCCCACGTGGGATC ((((((....)))))) | -45.1 kcal/mol | 60.3 °C

Sequence | folding enthalpy [1] | Tm [2]
GATCCCACTGGGGATC ((((((....)))))) | -30.7 kcal/mol | 62.4 °C
GATCCCAGTGGGATC ((((((...)))))) | -40.6 kcal/mol | 60.8 °C
GATCCCATGTGGGATC ((((((....)))))) | -38.2 kcal/mol | 61.2 °C
GATCCCCAGTGGGATC ((((((....)))))) | -43.5 kcal/mol | 59.1 °C
GATCCCCATGGGGATC ((((((....)))))) | -39.7 kcal/mol | 67.7 °C
GATCCCCCAAGGGATC ((((((....)))))) | -38.6 kcal/mol | 61.2 °C
GATCCCCCTAGGGATC ((((((....)))))) | -32.6 kcal/mol | 61.3 °C
GATCCCCCTGGGGATC ((((((....)))))) | -36.1 kcal/mol | 67.5 °C
GATCCCCGAAAGGGCATC (((.(((....))).))) | -14.3 kcal/mol | 34.3 °C
GATCCCCGACGGGATC ((((((....)))))) | -27.3 kcal/mol | 56.8 °C
GATCCCCGAGGGATC ((((((...)))))) | -31.8 kcal/mol | 62 °C
GATCCCCGGCGGGATC ((((((....)))))) | -37.8 kcal/mol | 55.7 °C
GATCCCCGGGGGATC ((((((...)))))) | -35.3 kcal/mol | 60.9 °C
GATCCCCGGTGGGATC ((((((....)))))) | -37.5 kcal/mol | 57.7 °C
GATCCCCGTCGGGATC ((((((....)))))) | -32.4 kcal/mol | 62.8 °C
GATCCCCTCTGGGATC ((((((....)))))) | -29 kcal/mol | 60.3 °C
GATCCCCTGTGGGATC ((((((....)))))) | -33.3 kcal/mol | 63 °C
GATCCCCTTGGGATC ((((((...)))))) | -37.4 kcal/mol | 63.6 °C
GATCCCGAAAGGGACATC ((((((....)))..))) | -9.22 kcal/mol | 30.9 °C
GATCCCGAAAGGGCGATC ((((((....)))..))) | -12.2 kcal/mol | 31.9 °C
GATCCCGAAAGGGGTATC ((((((....)))..))) | -11.8 kcal/mol | 35.7 °C
GATCCCGAAAGGGTAATC ((((((....)))..))) | -10.8 kcal/mol | 31.2 °C
GATCCCGATTGGGATC ((((((....)))))) | -36 kcal/mol | 59.1 °C
GATCCCGCGGGGATC ((((((...)))))) | -31.2 kcal/mol | 61 °C

Sequence | folding enthalpy [1] | Tm [2]
GATCCCGGAAACGGGGTC ((.((((....)))).)) | -25.8 kcal/mol | 57.6 °C
GATCCCGGGCGGGATC ((((((....)))))) | -40.1 kcal/mol | 61.1 °C
GATCCCGGGGGGATC ((((((...)))))) | -35.4 kcal/mol | 61.6 °C
GATCCCGTGGGGATC ((((((...)))))) | -32.4 kcal/mol | 64.5 °C
GATCCCTACTGGGATC ((((((....)))))) | -37.7 kcal/mol | 64.4 °C
GATCCCTAGCGGGATC ((((((....)))))) | -34.5 kcal/mol | 59.1 °C
GATCCCTAGTGGGATC ((((((....)))))) | -38.7 kcal/mol | 57 °C
GATCCCTCAGGGATC ((((((...)))))) | -37.2 kcal/mol | 65 °C
GATCCCTCCGGGATC ((((((...)))))) | -44.2 kcal/mol | 67.7 °C
GATCCCTCGGGGGATC ((((((....)))))) | -37.4 kcal/mol | 61.2 °C
GATCCCTCTGGGGATC ((((((....)))))) | -39.1 kcal/mol | 61.5 °C
GATCCCTGCGGGGATC ((((((....)))))) | -45.6 kcal/mol | 62 °C
GATCCCTGGCGGGATC ((((((....)))))) | -37.2 kcal/mol | 59.1 °C
GATCCCTGGGGGATC ((((((...)))))) | -40.5 kcal/mol | 62.2 °C
GATCCCTGGGGGGATC ((((((....)))))) | -37.2 kcal/mol | 63.9 °C
GATCCCTGTGGGGATC ((((((....)))))) | -41.6 kcal/mol | 65.3 °C
GATCCCTTAGGGGATC ((((((....)))))) | -43.7 kcal/mol | 61.3 °C
GATCCCTTATGGGATC ((((((....)))))) | -36.5 kcal/mol | 65.4 °C
GATCCCTTCGGGGATC ((((((....)))))) | -39.8 kcal/mol | 65.2 °C
GATCCCTTGTGGGATC ((((((....)))))) | -31 kcal/mol | 62.4 °C
GATCCCTTTAGGGATC ((((((....)))))) | -39.3 kcal/mol | 68.9 °C
GATCCGAAAACGGATC ((((((....)))))) | -37 kcal/mol | 52.6 °C
GATCCGAAGCGGATC ((((((...)))))) | -37 kcal/mol | 55.4 °C
GATCCGAAGTCGGATC ((((((....)))))) | -39.9 kcal/mol | 56.2 °C
